High-throughput results (PubChem)
A selection: hits, their analogues and other compounds. The true share with any hit is near 4.1%.
KCNQ1 block: human KCNQ1 channel inhibition | P51787 | CHO-K1 KCNQ1, FluxOR thallium flux fluorescence; active compounds read high | B-score at 10 µM | 1.3% of 310,000 active | AID 2642;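 active means compounds whose thallium flux B-score, printed positive for inhibition, exceeds three library SD while starting fluorescence stays within three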;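 further: channel opened by potassium depolarization with thallium stimulus after 20 min compound exposure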
KCNQ1 act: potentiates or activates the human KCNQ1 potassium channel; CHO-K1 KCNQ1, thallium flux FluxOR fluorescence; active compounds read high; 0.35% of 310,000 active; B-score at 10 µM;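 active means fluorescence ratio B-score, a plate-corrected score, at least three library SD, with initial intensity B-score within 5 SD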
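Assay system: CHO-K1 cells stably expressing KCNQ1. Medium: assay buffer for compound exposure, DMSO matched across wells. Timing: 37 °C overnight plating, 90-min dark dye load, 20-min compound pretreatment. Signal: kinetic FluxOR fluorescence, 10 s baseline plus 110 s post-stimulus.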
KCNK3 inh: human KCNK3 channel inhibition, primary screen; B-score at 10 µM; 0.84% of 340,000 active; O14649; CHO-KCNK3 thallium flux, FluxOR fluorescence; active compounds read low;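 active means B-score under library mean minus 4 SD, starting fluorescence ratio at most library mean plus 5 SD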;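 further: more negative B-score means stronger inhibition of thallium flux through KCNK3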
hERG rescue: shields human hERG channel from block by proarrhythmic agents | Q12809 | CHO-hERG, FluxOR thallium flux, dofetilide IC70 present | activation (rescue from dofetilide block), less the hit threshold, % at 10 µM | 0.51% of 310,000 active | AID 1511;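 active means activation above the mean of controls blocked by dofetilide plus 5 SD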;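 further: thallium influx through hERG after potassium depolarization seen as dye fluorescence rise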
KCC2 mod: modulates chloride dependent transport by human KCC2. Q9H2X9. KCC2 cells, thallium flux FluoZin-2 fluorescence. B-score of Tl+ flux slope (higher = more flux/activation; lower = inhibition) at 10 µM. 2.2% of 190,000 active. AID 1456;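 active means thallium flux slope and its plate-corrected score both differing from the plate sample mean at a set confidence after two filtering rounds, in either direction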;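 further: slope of fluorescence scaled to starting intensity during 10 to 20 s after thallium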
KCNK9 block: blocks the human KCNK9 two-pore domain potassium channel; 1.2% of 310,000 active; AID 488922; HEK293 KCNK9, FluxOR thallium flux fluorescence; active compounds read low; B-score at 10 µM;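 active means ratio B-score over 3 SD below the library mean, with starting fluorescence within 5 SD of its mean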;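 further: negative B-score means less thallium flux so channel inhibition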
* marks the source's active call; other numbers are inactive results; i = inactive; · = not tested or not shown.

SMILES	KCNQ1 block	KCNQ1 act	KCNK3 inh	hERG rescue	KCC2 mod	KCNK9 block
c1ccc(CN2CCC(Nc3nc(-c4ccccc4)nc4ccccc34)CC2)cc1	i	i	i	-19	·	i
C=CCN(C(=O)C1=NN(C2CCS(=O)(=O)C2)C(=O)CC1)c1nc(-c2ccc([N+](=O)[O-])cc2)cs1 (centres undefined)	i	i	i	-13	0.24	i
Clc1cccc(Nc2nc(-c3ccncc3)cs2)c1	i	i	i	-8	1.9	i
COc1ccc(C2C(Oc3ccccc3)C(=O)N2c2ccc(C)c(C)c2)cc1OC (centres undefined)	i	i	i	-3	·	-6.9*
Cn1c(CN2CCN(CCO)CC2)c(C#N)c2ccccc21	i	i	i	-6	-0.017	i
COc1ccc(NC(=O)c2oc3ccccc3c2NC(=O)C(C)(C)C)cc1	i	i	i	-9	·	i
CCN(CC)c1ccc(S(=O)(=O)N2CCOCC2)cc1NC(=O)Cn1nc(C)c([N+](=O)[O-])c1C	·	·	i	·	·	·
Cn1nnnc1SCC(=O)N1c2ccccc2Sc2ccc(Cl)cc21	·	·	-10*	·	·	·
COc1cccc(/C=N/n2c(-c3cccs3)n[nH]c2=S)c1	i	i	i	1	24*	i
COc1ccc(CN2CCNC(=O)C2CC(=O)N(C)Cc2ccon2)c(OC)c1 (centres undefined)	6*	i	i	-7	0.22	i
Cc1ccc(NC(=O)Cc2ccc(Cl)cc2)cc1S(=O)(=O)N1CCCCCC1	·	·	-9*	·	·	·
Cc1cc(C)cc(NC(=O)CSc2ccc(-c3ccco3)nn2)c1	i	i	i	-4	-0.67	i
O=C(N/N=C\c1ccc(Cl)s1)c1cccs1	i	i	i	-4	19*	i
Cc1nn(C(C)(C)C)c(C)c1/C=N/OC(=O)Nc1ccc(Cl)cc1	7*	i	i	-15	-0.45	i
COc1ccc(NC(=O)C2CCCN(S(=O)(=O)c3c(C)[nH]c(=O)[nH]c3=O)C2)cc1Cl (centres undefined)	i	i	i	-11	-0.72	i
CCOC(=O)c1ccc(Oc2cc(C)nc(SC)n2)cc1	i	i	i	5.5*	-1.1	i
Cc1cnc(NC(=O)c2cccs2)s1	i	i	i	-6	·	i
Fc1ccccc1N1CCN(c2nc(-c3cccs3)nc3ccccc23)CC1	i	i	i	-16	-1	-7.6*
O=C1CC(NCCc2ccccc2)C(=O)N1CCc1ccccc1 (centres undefined)	i	i	i	-8	-0.35	i
CC1(C(=O)NC(=S)N(Cc2ccccc2)c2ccccn2)CC1(Cl)Cl (centres undefined)	i	i	i	-8	-0.82	i
Cc1cc(NC(=O)c2cccs2)cc(-c2nc3ncccc3o2)c1O	i	i	i	-3	·	-8*
O=P(Cc1cc(Br)cc(Br)c1OCCO)(c1ccccc1)c1ccccc1	i	i	i	-10	-1.2	-6.7*
CCOC(=O)c1cc(-c2ccc(Cl)cc2)nc2c1c(=O)[nH]c(=O)n2CCOC	i	i	i	-8	0.19	i
COc1nccnc1NS(=O)(=O)c1ccc(NC(=S)NC(=O)c2ccccc2F)cc1	i	8*	i	1	1.1	i
Cc1cc(C)c(S(=O)(=O)N2CCN(C(=O)c3ccc4c(c3)OCO4)CC2)c(C)c1	i	i	i	-8	·	i
SMILES	KCNQ1 block	KCNQ1 act	KCNK3 inh	hERG rescue	KCC2 mod	KCNK9 block
COc1ccc(CCNC(=O)CCc2nnc(Cc3ccc4c(c3)OCO4)o2)c(OC)c1	i	i	i	-12	·	i
Cc1sc2nc(C3CCCCC3)nc(SCC(=O)N3CC(=O)Nc4ccccc43)c2c1C	i	i	i	-8	·	i
CN(C)c1ccc(/C=N/NC(=O)c2ccc(-n3cnnn3)cc2)cc1	·	·	i	·	·	·
Cc1ccc(C(C(=O)NC2CCCC2)N(Cc2ccc3c(c2)OCO3)C(=O)c2snc(C(N)=O)c2N)cc1 (centres undefined)	i	i	i	-9	·	i
O=C(Nc1cccnc1Cl)c1cccnc1Cl	i	i	i	-2	-0.17	i
c1ccc(-c2c(-c3ccccc3)n(Cc3ccco3)c3ncnc(NCCCn4ccnc4)c23)cc1	12*	i	i	-26	·	i
Nc1ccc2c(c1)C(=O)C(=O)c1ccccc1-2	i	i	i	6.9*	0.56	i
Cc1ccc(C(=O)NC(=S)Nc2ccc3c(c2)OCCO3)c(C)c1	i	i	i	-7	13*	i
Cc1cc(OCc2cccc(S(=O)(=O)N3CCOCC3)c2)ccc1Cl	·	·	-9.6*	·	·	·
O=C(Nc1ccccc1)OCCCCCOC(=O)Nc1ccccc1	i	i	i	7.7*	·	i
O=[N+]([O-])c1cc([N+](=O)[O-])c2oc(-c3ccccc3)c(Br)c2c1O	8*	i	i	-20	·	i
Cc1ccc(Oc2ccccc2/C=C2\SC(=O)N(C)C2=O)cc1	6*	i	i	-14	·	i
CN(Cc1ccccc1)C1=CC(=[N+]2CCCC2)CC(C)(C)C1	10*	i	i	-23	0.16	i
CCN(CC)c1ccc(/C=C(/C#N)c2nc3ccc(C)cc3[nH]2)c(OC(C)C)c1	9*	i	i	-38	i	i
Cc1ccc(C(=O)N/N=C/c2ccc(-c3ccc(Br)cc3[N+](=O)[O-])o2)o1	7*	i	i	-19	·	i
O=C(/C=C/c1cccc([N+](=O)[O-])c1)NCCSCc1cccc(Cl)c1	i	i	i	-11	-1.9	-7.7*
O=C(Cc1ccccc1)NC1CCN(S(=O)(=O)c2ccc(C(=O)O)cc2)CC1	i	i	i	6.1*	0.56	i
CC(C)(C)c1ccc(OCc2ccc(C(=O)N/N=C/c3ccc([N+](=O)[O-])cc3)o2)cc1	7*	i	i	-15	1.1	i
O=C(NC(=S)N1CCCC(C(F)(F)F)C1)c1ccc(F)cc1 (centres undefined)	i	13*	i	11*	·	i
CC(C)(/C=N/O)/[N+]([O-])=C/c1ccccc1	7*	i	i	-8	1	i
CCC(C)(C)c1ccc(OCCCC[n+]2ccc(C)cc2)c(C(C)(C)CC)c1	7*	i	·	-25	-1.2	-7.7*
CNc1nc(NCc2ccccc2)c2ccccc2n1	i	i	i	-8	·	i
COc1ccc(CNCCc2ccccc2)cc1OCC(N)=O	i	i	i	-6	·	i
